ROMK primary – modulators of human ROMK potassium channel; AID 1918; P48048; 130,000 tested, 2% active; B-score at 10 µM; Tet-inducible ROMK, thallium flux fluorescence; actives lie on both sides;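 active = signal ratio slope over the read window, or its plate-corrected B-score, at least 3 SD from the plate mean, either direction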;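 also: B-score of the F/F0 ratio slope over 7 to 12 s after thallium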
Target sequence (P48048 whole entry, looked up): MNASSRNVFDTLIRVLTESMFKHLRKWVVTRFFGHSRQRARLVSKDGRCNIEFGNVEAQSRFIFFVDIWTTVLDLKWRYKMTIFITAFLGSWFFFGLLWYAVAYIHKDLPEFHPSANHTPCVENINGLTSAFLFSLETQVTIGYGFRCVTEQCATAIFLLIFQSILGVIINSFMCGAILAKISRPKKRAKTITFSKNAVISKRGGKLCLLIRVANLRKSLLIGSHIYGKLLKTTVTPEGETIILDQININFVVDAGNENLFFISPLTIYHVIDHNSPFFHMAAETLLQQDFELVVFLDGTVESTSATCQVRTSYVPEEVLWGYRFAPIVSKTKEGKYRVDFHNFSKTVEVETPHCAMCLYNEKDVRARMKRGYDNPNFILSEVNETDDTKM
KCC2 mod – modulates chloride dependent transport by human KCC2. Q9H2X9. KCC2 cells, thallium flux FluoZin-2 fluorescence. B-score of Tl+ flux slope (higher = more flux/activation; lower = inhibition) at 10 µM. 190,000 tested, 2.2% active. AID 1456;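 active = thallium flux slope and its plate-corrected score both differing from the plate sample mean at a set confidence after two filtering rounds, in either direction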;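 also: slope of fluorescence scaled to starting intensity during 10 to 20 s after thallium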
RBBP9 inhibitor – blocks human serine hydrolase RBBP9 | O75884 | recombinant RBBP9, FP-Rh probe fluorescence polarization | inhibition, % at 7.94 µM | 220,000 tested, 0.2% active;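 active = inhibition above the campaign mean of all tested compounds plus 3 SD, cut at about 14% in these data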
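Measured by: FP readout at 525/598 nm; material: recombinant human RBBP9; also added: Serine-hydrolase probe FP-Rh, 375 nM pre-mixing; medium: Tris buffer pH 8.0, NaCl, Pluronic; replication: one well per compound; doses: one concentration, 7.94 µM nominal, 0.794% DMSO; timing: preincubation 30 min plus labeling 45 min at 25 °C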
14-3-3 Bad inh – disrupts binding of bovine 14-3-3 zeta to phospho-Bad peptide; P63103; TR-FRET 14-3-3zeta/Dy647-pBad peptide displacement, 1 h; inhibition, % at 21.7 µM; 220,000 tested, 0.71% active;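 active = inhibition above about 70%, limit read from the data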
WT yeast gro inh – growth inhibition of WT yeast, mitochondrial fusion screen; mitochondrial fusion phenotypic screen, WT strain; inhibition, % at 10 µM; 190,000 tested, 2.1% active; AID 1362; in the data active = inhibition above about 58%; tested in S. cerevisiae
p47phox inh – blocks human p47phox regulatory protein of NADPH oxidases | inhibition, % at 24.7 µM | p47phox/p22phox peptide binding, fluorescence polarization, 2 h | 220,000 tested, 0.53% active | AID 1274;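 active = inhibition above about 30%, limit read from the data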
Target sequence (P14598 whole entry, looked up): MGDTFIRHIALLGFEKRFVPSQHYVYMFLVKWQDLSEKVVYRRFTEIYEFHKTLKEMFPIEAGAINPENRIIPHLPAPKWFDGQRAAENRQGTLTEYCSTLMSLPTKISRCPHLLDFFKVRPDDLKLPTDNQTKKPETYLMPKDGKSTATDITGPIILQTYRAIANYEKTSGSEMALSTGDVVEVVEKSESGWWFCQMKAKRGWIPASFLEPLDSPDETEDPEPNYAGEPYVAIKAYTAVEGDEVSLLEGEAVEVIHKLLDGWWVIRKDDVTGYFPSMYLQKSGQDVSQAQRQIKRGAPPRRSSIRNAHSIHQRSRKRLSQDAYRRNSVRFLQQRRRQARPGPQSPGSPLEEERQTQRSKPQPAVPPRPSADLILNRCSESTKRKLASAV
KCC2 sec1 – confirmation of human KCC2 transport modulators. shares compounds with KCC2 mod. HEK293-KCC2, thallium flux, FluoZin2 fluorescence; hits give high values. normalised thallium flux (F/F0 slope) at 10 µM. 3,700 tested, 15% active. AID 1713;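 active = thallium flux slope above the same plate's solvent-only control mean plus 3 SD; inconclusive = the two replicate wells disagree; inactive = no significant difference from solvent-only control wells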
KCC2 bumet counter – thallium flux despite bumetanide block in KCC2 cells, secondary assay 3; AID 1714; normalized thallium flux at 10 µM; 3,700 tested, 49% active; HEK293-KCC2 + bumetanide/ouabain, thallium flux FluoZin2; hits give high values; shares compounds with KCC2 mod;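 active = thallium entry rate above the same plate's blocked-transporter control wells by more than 3 SD; inconclusive = the two repeat wells disagree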;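 also: raw slope of fluorescence over initial fluorescence between 10 and 20 s after thallium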
KCC2 sec2 – KCC2 (human) modulation, second secondary assay; AID 1715; HEK293-KCC2, thallium flux FluoZin2 fluorescence; actives lie on both sides; F/F0 rise rate, 10–20 s post-thallium; normalized thallium flux at 10 µM; shares compounds with KCC2 mod; 3,700 tested, 23% active;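 active = thallium flux slope more than 3 SD above or below the plate's solvent-only control mean, mostly below; inconclusive = the two repeat wells disagreed; inactive = no significant shift from solvent-only controls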
HEK counter1 – acts in parental HEK cells, KCC2 counter-screen | shares compounds with KCC2 mod | HEK293 parental cells, thallium flux FluoZin2, ouabain; baseline-ratio fluorescence slope, 10–20 s after thallium | thallium flux rate (normalised fluorescence) at 10 µM | 3,700 tested, 46% active;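 active = thallium flux rate significantly above the same plate's solvent-only control wells, beyond their mean plus 3 SD; inconclusive = the two replicate wells gave conflicting results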
KCC2 ouabain – confirmation of human KCC2 modulators with ouabain | AID 1717 | HEK293-KCC2, thallium flux FluoZin2 fluorescence; bidirectional: low = inhibitor, high = activator | 3,700 tested, 48% active | raw Tl+ flux slope (below DMSO = inhibition, above = activation) at 10 µM | shares compounds with KCC2 mod;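 active = thallium flux slope beyond 3 SD from same-plate DMSO control mean in most replicates, usually higher, sometimes lower; inconclusive = repeat tests gave conflicting results; inactive = no significant difference from controls in most replicates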;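 also: slope of initial-normalized fluorescence between seconds 10 and 20 after thallium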
HEK counter2 – counter-screen for KCC2 modulators: effect in parental HEK293 cells; AID 1718; thallium flux FluoZin-2 fluorescence slope; shares compounds with KCC2 mod; thallium flux slope at 10 µM; 3,700 tested, 33% active;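 active = thallium flux slope above the same plate's solvent-control mean plus 3 SD in both duplicate wells; inconclusive = duplicate wells that disagreed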;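 also: run without ouabain in cells lacking the KCC2 cotransporter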
Of the large screens only hits and unclear results are named; the others gave an inactive call (follow-up assays come after a bar, where shown). An excerpt weighted towards active compounds, which were near 5.8% of everything screened.

O=C(Cn1nc(C(F)(F)F)c2c1CCC2)N1CCN(c2ccccc2)CC1	none (no result: KCC2 mod) | KCC2 sec1 inactive | KCC2 bumet counter inactive | KCC2 sec2 inactive | HEK counter1 inactive | KCC2 ouabain 0.016 | HEK counter2 inactive
COc1ccc2cc(C(c3nnnn3C3CCCC3)N3CCOCC3)c3nnnn3c2c1 (stereo unspecified)	none
Cc1ccccc1NC(=S)N/N=C/C(C)c1ccccc1 (stereo unspecified)	KCC2 mod 14 | KCC2 sec1 inactive | KCC2 bumet counter 0.027 | KCC2 sec2 inactive | HEK counter1 0.015 | KCC2 ouabain inconclusive | HEK counter2 0.018
C=CCn1c(-c2cccc3ccccc23)n[nH]c1=S	none
COc1cc(CNC(C)(C)CO)cc(Br)c1OCc1ccccc1	none
CC(C)c1onc(C(=O)N2CCCCCC2)c1[N+](=O)[O-]	none
O=C(/C=C/c1ccccc1Cl)Nc1ccncc1	none (no result: ROMK primary)
O=C(CN1CCC(NC(=O)c2ccco2)CC1)Nc1ccccc1[N+](=O)[O-]	none
O=C1C(Cl)=C(Nc2ccccc2)C(=O)c2ccccc21	KCC2 mod 4.5 | KCC2 sec1 inactive | KCC2 bumet counter inactive | KCC2 sec2 inactive | HEK counter1 inactive | KCC2 ouabain inactive | HEK counter2 inactive
CC(C)(C)N(Cc1ccccc1)C(=O)CSc1nnc(CNc2ccc(F)cc2)o1	KCC2 mod -5.3 | KCC2 sec1 inactive | KCC2 bumet counter inactive | KCC2 sec2 inactive | HEK counter1 inactive | KCC2 ouabain 0.013 | HEK counter2 inactive
CC12CC3(C)CC(C)(C1)CC(C(=O)NC(=S)N1CCCC1)(C2)C3	KCC2 mod 7.9 | KCC2 sec1 inactive | KCC2 bumet counter 0.0095 | KCC2 sec2 inactive | HEK counter1 0.01 | KCC2 ouabain inconclusive | HEK counter2 inconclusive
O/N=C\c1ccccc1Oc1ccc(F)cc1	none
NC(=O)CC(NC(=O)Cc1ccc(Br)cc1)c1ccc(NCCc2ccc(F)cc2)c([N+](=O)[O-])c1 (stereo unspecified)	KCC2 mod -3 (no result: ROMK primary, RBBP9 inhibitor, WT yeast gro inh) | KCC2 sec1 inactive | KCC2 bumet counter inactive | KCC2 sec2 inconclusive | HEK counter1 inconclusive | KCC2 ouabain inactive | HEK counter2 inactive
Cc1c(Cl)cccc1-n1c(SCC(=O)NCc2cccs2)nnc1-c1ccncc1	none (no result: ROMK primary) | KCC2 sec1 inactive | KCC2 bumet counter inactive | KCC2 sec2 inactive | HEK counter1 0.0097 | KCC2 ouabain inactive | HEK counter2 inactive
O=c1c(CN2CCN(c3ccccn3)CC2)coc2ccccc12	none
COc1ccc(N2C(=O)[C@H]3[C@@H](C2=O)C2c4ccccc4C=NN2[C@H]3C(=O)C(C)(C)C)cc1 (stereo partly specified)	none (no result: ROMK primary, WT yeast gro inh)
O=C1C2Sc3[nH]c(=O)sc3C(c3ccccc3)C2C(=O)N1c1ccccc1 (stereo unspecified)	KCC2 mod -12 (no result: ROMK primary) | KCC2 sec1 inconclusive | KCC2 bumet counter inactive | KCC2 sec2 0.017 | HEK counter1 inactive | KCC2 ouabain inconclusive | HEK counter2 inactive
CCC(C)Oc1nc2c(c(=O)n(C)c(=O)n2C)n1C (stereo unspecified)	none (no result: ROMK primary, WT yeast gro inh)
CC1(C)CC(=O)C(C=NCC2CCNCC2)=C(O)C1	none (no result: ROMK primary)
CN1CCN(c2nc(-c3ccco3)cc(C(F)(F)F)n2)CC1	none (no result: ROMK primary, KCC2 mod)
Cc1cc(NC(=O)CSc2ccc(-c3ccc(F)cc3)nn2)no1	KCC2 mod -5.24 (no result: ROMK primary) | KCC2 sec1 inactive | KCC2 bumet counter inactive | KCC2 sec2 0.0247 | HEK counter1 inactive | KCC2 ouabain inconclusive | HEK counter2 inactive
CCCCCCc1cc2cc(S(=O)(=O)c3ccc(C)cc3)c(=O)oc2cc1O	none
c1ccc(C2Oc3ccccc3C3CC(c4cccs4)=NN32)cc1 (stereo unspecified)	KCC2 mod 9.3 (no result: ROMK primary) | KCC2 sec1 inactive | KCC2 bumet counter 0.046 | KCC2 sec2 inactive | HEK counter1 0.06 | KCC2 ouabain 0.055 | HEK counter2 0.02
COC(=O)c1ccc(CN2C(=O)NC(CC(C)C)C2=O)cc1 (stereo unspecified)	none
CS(=O)(=O)c1ccc2nc(NC(=O)c3ccc(=O)[nH]c3)sc2c1	none (no result: ROMK primary, WT yeast gro inh)
CN(CC(O)COc1c(F)cc(Br)cc1F)C1CCCCC1 (stereo unspecified)	none
CCCn1nc([N+](=O)[O-])c(C(C#N)c2nc3ccccc3s2)c(Cl)c1=O (stereo unspecified)	KCC2 mod -6.1, WT yeast gro inh 78 | KCC2 sec1 inactive | KCC2 bumet counter 0.0059 | KCC2 sec2 inconclusive | HEK counter1 0.0058 | KCC2 ouabain 0.011 | HEK counter2 0.0081
COc1cc(NC(=O)CSc2nccc(=O)[nH]2)c(C)cc1[N+](=O)[O-]	KCC2 mod -3.4 | KCC2 sec1 inactive | KCC2 bumet counter inactive | KCC2 sec2 inactive | HEK counter1 inactive | KCC2 ouabain inactive | HEK counter2 inactive
O=C(CSc1ccccc1C(=O)NCc1ccccc1)NC1CCCCCCC1	KCC2 mod -4.01 (no result: ROMK primary) | KCC2 sec1 inactive | KCC2 bumet counter inconclusive | KCC2 sec2 0.0212 | HEK counter1 inactive | KCC2 ouabain inconclusive | HEK counter2 inactive
CC(=O)Nc1ccc2nc(NC(=O)COc3ccccc3C)sc2c1	none
COc1cc(/C=C2\SC(=Nc3ccccc3)N(CCc3c[nH]c4ccccc34)C2=O)ccc1OC(C)C(=O)O (stereo unspecified)	none (no result: ROMK primary)
CCCOc1ccc(N2C(=O)C3ON(c4ccccc4)C(c4ccc(O)c(OC)c4)C3C2=O)cc1 (stereo unspecified)	none | KCC2 sec1 inactive | KCC2 bumet counter inactive | KCC2 sec2 inconclusive | HEK counter1 inactive | KCC2 ouabain inactive | HEK counter2 inactive
COc1ccccc1NC(=O)OCC#CCOC(=O)Nc1ccccc1OC	none (no result: WT yeast gro inh)
CCOc1ccc(Oc2c(/C=N/NC(N)=O)c(C)nn2-c2ccccc2)cc1	none (no result: ROMK primary)
N#CC1=C(N)SC(N)=C(C#N)C1c1ccc([N+](=O)[O-])cc1	none
Cc1cccc(NC(=S)NNC(=O)c2sccc2C)c1	none
Cc1ccccc1Cn1c2ccccc2c2cnn(CC(=O)N3CCN(c4ccccc4)CC3)c(=O)c21	none (no result: ROMK primary)
COc1cc(CC(=O)Nc2ccc3nc(C)sc3c2)cc(OC)c1OC	none (no result: ROMK primary)

Source: PubChem
